Source: PMC8798225 (Nature, 2021)

Experiments:
[1] = biological target: T1, Ubr1 (Saccharomyces cerevisiae, UniProt P19812); experiment: In vitro Ubr1-dependent ubiquitination assay; assay type: biochemical; conditions: n = 2
Summary of the method: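 Multi-turnover reaction at 30 °C in 50 mM HEPES pH 7.5, 0.15 M NaCl, 10 mM MgCl2, 5 mM ATP. It contained 0.1 µM Uba1, 4 µM Ubc2, 0.25 µM Ubr1 (wild-type or mutant at the same level), 80 µM Ub and 5 µM substrate. Substrate was Degron or Ub-Degron labelled at an added C-terminal Cys with fluorescein-5-maleimide. Reactions were stopped in SDS sample buffer and resolved by SDS-PAGE with fluorescence imaging.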

[2] = biological target: T2, Ubc2 (Saccharomyces cerevisiae, UniProt P06104); experiment: Accessibility of the catalytic cysteine; assay type: biochemical; conditions: fluorescein-5-maleimide, presence or absence of synthetic U2BR peptide; average fluorescence, n = 2
T2 sequence (P06104 1-172): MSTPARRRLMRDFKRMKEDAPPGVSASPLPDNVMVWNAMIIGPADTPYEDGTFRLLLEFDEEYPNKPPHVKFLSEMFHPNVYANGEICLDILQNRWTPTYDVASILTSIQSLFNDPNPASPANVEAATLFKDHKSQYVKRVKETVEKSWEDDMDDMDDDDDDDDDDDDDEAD

[3] = biological target: T1, Ubr1; experiment: Single-turnover pulse-chase Ub transfer, elongation step; assay type: biochemical; conditions: 0.5 μM Ubr1, 30 °C, 5 min, n = 2
[4] = biological target: T3, Ubc2 (Saccharomyces cerevisiae), wild type (Saccharomyces cerevisiae, UniProt P06104 3-152); experiment: ITC
T3 sequence: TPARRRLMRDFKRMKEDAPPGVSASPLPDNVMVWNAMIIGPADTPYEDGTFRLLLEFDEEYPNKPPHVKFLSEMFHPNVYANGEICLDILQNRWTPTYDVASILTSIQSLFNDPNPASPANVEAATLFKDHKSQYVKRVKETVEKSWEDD

T1 sequence (P19812 whole entry, one chain of several): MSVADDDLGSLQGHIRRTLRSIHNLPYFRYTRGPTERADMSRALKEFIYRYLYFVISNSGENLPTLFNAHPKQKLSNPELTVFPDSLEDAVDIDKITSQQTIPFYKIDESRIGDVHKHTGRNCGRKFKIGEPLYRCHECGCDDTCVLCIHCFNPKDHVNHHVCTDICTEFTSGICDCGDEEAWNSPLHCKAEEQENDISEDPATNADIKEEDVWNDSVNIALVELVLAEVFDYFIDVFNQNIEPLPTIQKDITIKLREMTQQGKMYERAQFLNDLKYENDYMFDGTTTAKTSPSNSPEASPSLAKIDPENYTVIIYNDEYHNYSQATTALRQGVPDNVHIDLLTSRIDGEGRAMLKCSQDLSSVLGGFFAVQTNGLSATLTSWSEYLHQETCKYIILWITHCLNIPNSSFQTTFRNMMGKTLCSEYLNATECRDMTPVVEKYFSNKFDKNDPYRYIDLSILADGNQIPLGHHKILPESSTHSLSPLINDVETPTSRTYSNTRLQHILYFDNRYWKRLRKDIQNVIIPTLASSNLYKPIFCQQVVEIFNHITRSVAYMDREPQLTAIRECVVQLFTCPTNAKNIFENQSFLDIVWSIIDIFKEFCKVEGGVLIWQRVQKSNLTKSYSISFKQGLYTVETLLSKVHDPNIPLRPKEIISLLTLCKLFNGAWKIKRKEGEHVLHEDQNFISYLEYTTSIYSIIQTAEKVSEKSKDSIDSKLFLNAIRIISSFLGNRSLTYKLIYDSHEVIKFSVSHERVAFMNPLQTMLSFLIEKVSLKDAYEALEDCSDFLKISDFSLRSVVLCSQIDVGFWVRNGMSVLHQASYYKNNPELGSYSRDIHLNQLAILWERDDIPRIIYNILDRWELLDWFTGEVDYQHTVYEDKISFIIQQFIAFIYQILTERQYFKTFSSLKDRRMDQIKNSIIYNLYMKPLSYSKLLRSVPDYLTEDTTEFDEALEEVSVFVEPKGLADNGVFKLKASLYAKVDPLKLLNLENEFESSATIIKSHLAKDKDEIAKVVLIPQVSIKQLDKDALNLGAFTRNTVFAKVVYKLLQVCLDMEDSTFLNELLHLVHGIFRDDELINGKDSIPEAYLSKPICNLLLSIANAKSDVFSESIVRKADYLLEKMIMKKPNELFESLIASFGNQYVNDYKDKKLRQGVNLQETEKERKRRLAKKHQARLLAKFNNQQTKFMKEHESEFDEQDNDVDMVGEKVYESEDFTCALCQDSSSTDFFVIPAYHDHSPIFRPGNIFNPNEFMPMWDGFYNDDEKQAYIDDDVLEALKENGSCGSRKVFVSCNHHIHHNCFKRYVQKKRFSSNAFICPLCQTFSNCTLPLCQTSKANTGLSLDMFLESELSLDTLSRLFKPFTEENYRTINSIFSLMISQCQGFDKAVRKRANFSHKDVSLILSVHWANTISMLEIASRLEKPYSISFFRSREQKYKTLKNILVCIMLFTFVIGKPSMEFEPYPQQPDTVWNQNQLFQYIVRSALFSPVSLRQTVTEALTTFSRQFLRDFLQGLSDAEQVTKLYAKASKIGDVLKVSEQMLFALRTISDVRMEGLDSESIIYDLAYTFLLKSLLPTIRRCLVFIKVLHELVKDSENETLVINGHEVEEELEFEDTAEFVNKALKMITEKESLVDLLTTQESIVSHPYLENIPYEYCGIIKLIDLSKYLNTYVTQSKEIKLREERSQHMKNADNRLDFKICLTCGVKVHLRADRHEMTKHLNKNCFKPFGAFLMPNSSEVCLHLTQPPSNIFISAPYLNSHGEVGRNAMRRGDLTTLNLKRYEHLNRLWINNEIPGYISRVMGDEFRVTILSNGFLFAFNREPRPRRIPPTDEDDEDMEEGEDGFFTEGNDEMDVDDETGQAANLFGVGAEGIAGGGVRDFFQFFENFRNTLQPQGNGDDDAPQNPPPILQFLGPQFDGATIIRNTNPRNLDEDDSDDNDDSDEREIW

## U2BR peptide: free U2BR peptide (Ubr1 1165-1200), Ubc2 binding region (KERKRRLAKKHQARLLAKFNNQQTKFMKEHESEFDE; UniProt P19812 1165-1200, looked up, fragment)
[1]; increasing concentrations of synthetic U2BR peptide
  inhibition of polyubiquitination by free U2BR peptide: inhibited polyubiquitination in a dose-dependent manner
[2]
  accessibility of the catalytic cysteine (C88) of Ubc2: decreased

## UBLM mutant: Ubr1 Ub binding loop mutant H678A/V679A/L680A/H681A
[1]; Hs-Type-1 Degron and Type-2 Degron as substrates
  monoubiquitinated product: accumulation of monoubiquitinated product
[1]; UBLM mutant of Ubr1
  Ub transfer to Degron versus Ub-Degron: transferred more Ub to Degron than to Ub-Degron
[1]; fluorescent Degron and Ub-Degron, 30 °C, pH 7.5
  polyubiquitination of Degron and Ub-Degron (effect of mutation): substantially reduced
[3]
  transfer of fluorescent Ub from Ubc2 to Ub-Degron: failed to transfer fluorescent Ub from Ubc2 to Ub-Degron

B1: Ubc2 (C88S): catalytically inactive Ubc2 (protein)
chain: TPARRRLMRDFKRMKEDAPPGVSASPLPDNVMVWNAMIIGPADTPYEDGTFRLLLEFDEEYPNKPPHVKFLSEMFHPNVYANGEISLDILQNRWTPTYDVASILTSIQSLFNDPNPASPANVEAATLFKDHKSQYVKRVKETVEKSWEDD
modifications: left off: His tag, N-terminal, state not stated
[1]; increasing doses up to 12.5 μM pre-mixed with Ubr1 and Degron, then wild-type Ubc2 at 4 μM
  inhibitory effect of pre-mixed inactive Ubc2 on ubiquitination: Minimal inhibitory effects

## KERKRRLAKKHQARLLAKFNNQQTKFMKEHESEFDE (peptide, UniProt P19812 1165-1200, looked up) [U2BR peptide (Ubr1 1165-1200)]
[4]
  Kd: 143 ± 45 nM

B2: N65A: N65A mutation of Ubc2 (protein, UniProt P06104 1-172, looked up, variant N65A)
Ubiquitin-conjugating enzyme …: MSTPARRRLMRDFKRMKEDAPPGVSASPLPDNVMVWNAMIIGPADTPYEDGTFRLLLEFDEEYPAKPPHVKFLSEMFHPNVYANGEICLDILQNRWTPTYDVASILTSIQSLFNDPNPASPANVEAATLFKDHKSQYVKRVKETVEKSWEDDMDDMDDDDDDDDDDDDDEAD
[1]; Ubc2 N65A mutation
  amount of polyubiquitinated Degron: increased the amount of polyubiquitinated Degron
